Yeast fitness data for 37 variants are collected here from the RNAGym collection of RNA variant scans (doi:10.1126/science.aae0568).

This sample holds only a part of the variants without activity. Bounds are passed on as bounds.

The chains are these.
B1: tRNA (parent)
chain: GUUCCGUUGGCGUAAUGGUAACGCGUCUCCCUCCUAAGGAGAAGACUGCGGGUUCGAGUCCCGUACGGAACG

In the series the parent is B1. Nature of the series: yeast fitness relative to wild type (ratio to wild type); higher = fitter; tRNA-Arg(CCU), competitive growth, 37 C, YPD. The essentials: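 Start and end populations of a pooled competition were compared by 100-nucleotide paired-end sequencing of gene amplicons. The Saccharomyces cerevisiae strains carried tRNA-Arg(CCU) gene variants at the native genomic locus, synthesised with a 3% per-site mutation rate at 69 sites, and competed in YPD at 37°C for 24 hours in six parallel replicates. Darwinian fitness relative to wild type was based on the change in genotype frequencies. Genotypes required ≥ 100 starting reads, and estimates < 0.5 were set to 0.5.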
For GUUCCGUUGGAGUAAUGGUAACGCGUCUUCCUCCUAAGGAGAAGAUUGCGGGUUCGAGUCCCGUACCGUACG [C11A C29U C46U G67C A69U], the yeast fitness was not above 0.5.
The value for GUUCUGUUGGCGUAAGGGUAACGCGUCUCCCUCCUAAGGAGAAGACUGCGGGUUCGAGUCCCGUACGGAACG [C5U U16G] was 0.809.
Under GUUGCGUUGGCGGAAAGGUAACGCGUCUCCCUCCUAAGGAGAAGACUGCGGGUUCGAGUCCCGUACGGAACG [C4G U13G U16A] stands not above 0.5; under GUUCCGUUGGCGUAAUGGUAAGGCGUCUCCCUCCUAAGGCGAAGACUGCGGGUUCGAGUCCCGUACGGAACG [C22G A40C], 0.68; under GUUCCGUUGGUGUAAUGGUUACGUGUCUCUCUACUAAGGAGAAGACUGCGGGUACGAGUCGCGUACGGAACG [C11U A20U C24U C30U C33A U54A C61G], not above 0.5.
Take GUUCCGUUGGCGUAAUGGUCACGCGUCUCCCUCCUAAGGAAAAGACUGCGGGUUCGAUUCCCGUACGGAACG [A20C G41A G58U]: the yeast fitness is 0.706.
The value for GUUCCGUUGGCGUAAAGGUAACGCGUCUCCCCCCUAUGGAGAAGACUGGGGGUUCGAGUCCCAUACGGAUCG [U16A U32C A37U C49G G63A A70U] was not above 0.5; that for GUUCCGUUGGCGUAAUGGUCACGCGUCUCCCUCCUAAGGAGACGACUGCGGGUUCGAGUCCCGUACGGUCCG [A20C A43C A69U A70C] was 0.725; that for GUUGCGUUGGCGUACUGGUAACGCGUCUCACUCCUAAGGAGCAGACUGCGGGUUCAUGUCCCGUACGGAACG [C4G A15C C30A A42C G56A A57U] was not above 0.5.
Under GUUCCGUUGGCGAAAUGGUAACGCGUCUCCCUCCUAGGGAGAAGACUGCGGGUUCGAGUCCCGUACGGAACG [U13A A37G] stands 0.714; under GUUCCGUUGGCGUAAUGGUAACGCGUCUCCCUCCUAACGAGAAGACUGCAGAUUUGAGUCCCGUACGGAACG [G38C G50A G52A C55U], not above 0.5.
The value for GUUCCGUAGGCGUCAUGGUAACGCGUCUCCAUCCUAAGGACAAGACUGAGGGUUCGAGUCCCGUACGGAACG [U8A A14C C31A G41C C49A] was 0.562; that for GUUCCGUUGGCGUUAUGGUAACGCGUCUCCCUCCUAAGGUGAAGACUGCGGGUAUGAGUCCCGCACGGAACG [A14U A40U U54A C55U U64C] was not above 0.5; that for GUUCCGUUGGGGUAUUGGUAACGCGUCUCCAUCCUAAGGAGAAGACUGCGGGUUCGAGUCCCGUACGGACCG [C11G A15U C31A A70C] was not above 0.5.
In the case of GUUCCGUUGGUGUAAUGGUAACGCGUCUCCCUCCUAAGGAGAAGACUGCGGGUUCAAGUCCGGUACGGAACG [C11U G56A C62G], the yeast fitness is not above 0.5.
As to GUUCCGUUGGCGUAAUGGUAACGGGUCUCCCUCCUAAGGAGAAGACUGCGGGUUCGAGACCCGUACGGAACG [C24G U59A], the yeast fitness worked out at 0.552.
For GAUCCGUUGGCGUAAUGGUUACGCGUCUCCCUCUUAAGGAGAAGACUGCGAGUUCGAGUCCCGUACGGAACG [U2A A20U C34U G51A], the yeast fitness is not above 0.5.
The value for GUUCCGUUGGCGUAAUGGUAACGCGUCUCCCUCCUUAGGAGAAGUCUGCGGGAUCGAGUCCCGUACGGAACG [A36U A45U U53A] was 0.554.
GUCCCGUUGGCGGAAUGGUAACGCGUCUCCCUCCUAAGGAGAAGACUGCGGGUUCGAGUCCCGUACGGAACG [U3C U13G]: the yeast fitness worked out at 1.04.
As for GUUCCGUUGGCGUAAUGGUAACGCGUCUCACUCCUUAGGAGAAGACUGCGGGUUCGAGUCCCGUACGGAACG [C30A A36U], the yeast fitness came to 0.697.
For GUUCCGUUGGCAUAAUGGUAACGCGUCUCCCCCCUAAGGAGAAGACAGGGGGUUCGAGUUCCGUACGGAACG [G12A U32C U47A C49G C60U], the yeast fitness is not above 0.5.
The value for GUUGCGUUGGCGUAAUGGUAACGCGUCUCCCUCGUAAGGAGAAGACUGCGGGUUCGAGACCCGUACGGAACG [C4G C34G U59A] was not above 0.5.
With GUUCCGUUGGCGUACUGGUAACGCGUCUCCCUCCUAAGGAGAAGACUGCGGGGUCGAGUCCCGUACGGAACG [A15C U53G], the yeast fitness turned out to be 0.621.
Take GUUCCGUUGGCGUAAUGGUUACGCGUCUAACUCCUAAGGAGAAGACUGCGGGUUCGAGUCCCGUACGGAACG [A20U C29A C30A]: the yeast fitness was not above 0.5.
With GUUCCGUUGGCGUAAUGGUAACGCGUUUCCCUCCUAAGGAGAUGACUGCGGGUUUGAGUCCCGUACGGAACG [C27U A43U C55U], the yeast fitness worked out at 0.592.
For the variant GUUCCGUCGGCGUAAUGGUAACGCGUCUCCCUCCUAAGGAGAAGACUGCGGGUUCGAGUCACGUACGGAACG [U8C C61A], the yeast fitness is 0.763.
The value for GUUGCGUUGGCGUUAUGGUGCCGCGUCUCCCUCCUAAGGAGAAGACUGCGGGUUCGAGUCCCGUACGGAACG [C4G A14U A20G A21C] was 0.55; that for GUUCCGUUGGCGUAAUGGUAACGCGUCUCCCUCCUAAGGAGAAGACUGCGGGUUCGAGUCCCGUACUCAACG [G67U G68C] was 0.773.
Under GUUCCGUUGGCGUAGUGGUAACGCGUCUCCCUCCUAAGAGGAAGACUGCGGGUUCGCGUCCCGUACGGAACG [A15G G39A A40G A57C] stands 0.534; under GUUCCGUUGGCGUAAUGGUAACGCGACUCCCUCAUAAGGAGAAGACUGCGGGUUCGAGUCCCGUACGGAACG [U26A C34A], 0.592.
With GUUCCGUUGGCGUAUUGGUAACGAAUCUCCCUCCUAAGGAGAAGACCGCGGCUUCGAGUCCCGUUCGGAACG [A15U C24A G25A U47C G52C A65U], the yeast fitness was not above 0.5.
The value for GUUCCGUUGGCGUAAUGGAAACGCGUCUCCCUCCUAAGGAGAAGGCUGCGGGUUCGAGUCCCGUACGCAACG [U19A A45G G68C] was not above 0.5; that for GUACCGUUGGCGUGAUGGUAACGCGUCUCCGUCCUAUGGAGAAGACUGCGGGUUCGAGUCCCGUUCGGAACG [U3A A14G C31G A37U A65U] was not above 0.5; that for GUUCCGUUGGCGUCAUGGUAACGCGUCUCCCUCCUAAGGAGAAGACUGCGGGUUGGUGUCCUGUACGGAACG [A14C C55G A57U C62U] was not above 0.5.
With GUUCCGUUGGCCUAAUGGUAACGCGUCUCCCUCCUAAGGAGAAGACUGCGGGUUCGCGUCCCGUACGGAACG [G12C A57C], the yeast fitness was 0.545.
For GUUCCGUUGGCGUAAUGGUAACGCGUCUCCCACCUAAGGAGAAGACUGCGGGUUCGAGUCCCGGACGGAACG [U32A U64G], the yeast fitness came to 0.751.
In the case of GUUCCGUCGGCGUAAUGGUAACGCGGCUCUCUCCUAAGGGGAAGACUGCGGGUUCGAGUCCCGUACGGAACG [U8C U26G C30U A40G], the yeast fitness was not above 0.5.
